Test results published in ChEMBL document CHEMBL4825680, “Structure-based discovery of potent and selective small-molecule inhibitors targeting signal transducer and activator of transcription 3 (STAT3)” (Eur J Med Chem, 2021).
Activity calls are given as the source filed them. The rule behind the calls is not given here.

How the values were obtained:
[1] = test system: MDA-MB-231; assay: Effect on total STAT3 level in human MDA-MB-231 cells at 0.3 to 3 uM measured after 3 hrs by Western blot analysis; assay type: functional, cell-based; details: dose 0.3-3 µM
In short: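 Breast cancer cells were treated with vehicle (0.1% DMSO) or compound, then lysed in RIPA with PMSF and phosphatase inhibitors. 20–50 μg protein was run on 8 or 12% SDS-PAGE, blotted to PVDF, blocked in 5% BSA, probed with primary antibodies overnight at 4 °C, then HRP secondaries, with ECL detection.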

[2] = molecular target: T1, Signal transducer and activator of transcription 5A (Homo sapiens) (UniProt P42229); assay: Inhibition of STAT5 phosphorylation at Y694 residue in human MDA-MB-231 cells at 0.3 to 3 uM after 3 hrs by Western blotting analysis; assay type: cell-based; details: dose 0.3-3 µM
T1 sequence (whole entry): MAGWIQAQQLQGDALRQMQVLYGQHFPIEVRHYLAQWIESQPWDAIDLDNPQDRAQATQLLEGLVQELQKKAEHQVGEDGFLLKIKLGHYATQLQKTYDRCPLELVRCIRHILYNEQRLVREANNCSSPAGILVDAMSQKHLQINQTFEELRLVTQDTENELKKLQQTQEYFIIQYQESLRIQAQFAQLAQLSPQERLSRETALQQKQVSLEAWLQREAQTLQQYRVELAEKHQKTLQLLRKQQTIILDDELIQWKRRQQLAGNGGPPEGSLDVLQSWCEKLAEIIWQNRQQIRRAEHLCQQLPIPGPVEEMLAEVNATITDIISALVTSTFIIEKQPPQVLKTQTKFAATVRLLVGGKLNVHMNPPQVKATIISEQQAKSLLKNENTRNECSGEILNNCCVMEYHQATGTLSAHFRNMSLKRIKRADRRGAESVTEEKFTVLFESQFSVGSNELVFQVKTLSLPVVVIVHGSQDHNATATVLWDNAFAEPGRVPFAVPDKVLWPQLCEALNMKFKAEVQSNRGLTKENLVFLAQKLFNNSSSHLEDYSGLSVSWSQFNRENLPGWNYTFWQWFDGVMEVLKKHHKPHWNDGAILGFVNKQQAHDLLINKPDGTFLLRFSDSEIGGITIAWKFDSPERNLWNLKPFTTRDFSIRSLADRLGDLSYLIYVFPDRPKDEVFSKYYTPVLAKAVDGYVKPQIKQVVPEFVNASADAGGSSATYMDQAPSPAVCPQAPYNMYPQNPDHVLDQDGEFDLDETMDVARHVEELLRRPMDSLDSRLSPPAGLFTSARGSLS

[3] = test system: MDA-MB-468; assay: Antiproliferative activity against human MDA-MB-468 cells assessed as reduction in cell viability after 72 hrs by CCK8 assay; assay type: functional, cell-based; details: MDA-MB-468, 72 h
In short: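 Cells seeded at 1000–8000 per well were grown overnight, then exposed to 0.1–100 μM compound or 0.1% DMSO vehicle for 72 h. CCK-8 was added for 0.5–4 h at 37 °C and absorbance read at 480 nm. Viability = (OD compound − blank)/(OD vehicle − blank) × 100, with medium as blank. IC50 fitted from three independent experiments.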

[4] = test system: MDA-MB-231; assay: Inhibition of colony formation in human MDA-MB-231 cells at 0.3 uM after 10 to 15 days by crystal violet staining based assay; assay type: functional, cell-based; details: time 10-15 day
In short: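 Cells seeded at 0.5×10^3–1×10^3 per well; compound added the next day. Medium and compound renewed every 2–3 days. After about 10–15 days, colonies fixed with 4% paraformaldehyde, stained with crystal violet, scanned and quantified by image analysis. Triplicate.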

[5] = test system: MDA-MB-231; assay: Induction of apoptosis in human MDA-MB-231 cells assessed as early apoptotic cells at 1 uM after 48 hrs by Annexin-V-FITC/propidium iodide staining based flow cytometric analysis (reference value: 2.98%); assay type: functional
[6] = test system: MDA-MB-231; assay: Induction of apoptosis in human MDA-MB-231 cells assessed as necrotic cells at 3 uM after 48 hrs by Annexin-V-FITC/propidium iodide staining based flow cytometric analysis (Rvb =0.543%); assay type: functional
[7] = Induction of apoptosis in human MDA231-LM2-4175 cells assessed as necrotic cells at 1 uM after 48 hrs by Annexin-V-FITC/propidium iodide staining based flow cytometric analysis (reference value: 0.531%); assay type: functional
[8] = Induction of apoptosis in human MDA231-LM2-4175 cells assessed as viable cells at 3 uM after 48 hrs by Annexin-V-FITC/propidium iodide staining based flow cytometric analysis (reference value: 94.4%); assay type: functional; details: read-out: Activity
[9] = test system: MDA-MB-468; assay: Induction of apoptosis in human MDA-MB-468 cells assessed as late apoptotic cells at 3 uM after 48 hrs by Annexin-V-FITC/propidium iodide staining based flow cytometric analysis (reference value: 1.25%); assay type: functional
[10] = test system: MDA-MB-231; assay: Induction of apoptosis in human MDA-MB-231 cells assessed as increase in caspase-7 cleavage at 3 uM after 48 hrs by Western blot analysis; assay type: functional, cell-based
In short: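 Cells were treated with vehicle (0.1% DMSO) or compound, then analysed by western blot of RIPA lysates (20–50 μg protein, SDS-PAGE, PVDF) for PARP and cleaved caspase-7, with β-actin as loading control. Three independent experiments.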

[11] = test system: HCC70; assay: Inhibition of cell migration in human HCC70 cells incubated for 12 to 96 hrs by wound healing assay; assay type: functional, cell-based; details: dose 0.3-3 µM, time 12-96 hrs
In short: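 Confluent monolayer (0.8–1.2×10^6 cells/well) scratched with a pipette tip, then treated with 0–3 µM compound until vehicle cells filled the gap. Imaged by microscope after about 12–96 h. Triplicate.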

[12] = test system: MDA-MB-231; assay: Inhibition of cell invasion in human MDA-MB-231 cells incubated for 12 hrs by crystal violet staining based transwell assay; assay type: functional; details: dose 1-3 µM
In short: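 Cells seeded at 1.5×10^4–3×10^4 per well in the upper chamber of 8.0 µm pore Transwell inserts and treated with graded compound for 12 h. Non-invading cells removed with cotton. Invaded cells fixed in 4% paraformaldehyde, stained with crystal violet, photographed and counted. Triplicate.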

[13] = Toxicity in mouse xenografted with human MDA-MB-231-4175 cells assessed as morphological change in lung at 5 to 15 mg/kg, […] once daily for 20 days by HE staining based assay; assay type: organism-based; details: in vivo, iv, 480 h, dose 5-15 mg/kg, time 20 day
In short: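 Female NOD-SCID mice aged 4–5 weeks, given 2×10^6–3×10^6 MDA-MB-231-4175 cells subcutaneously in the flank. At about 100 mm³ tumour volume, randomised n=6/group: vehicle (PBS with 15% Cremophor EL), 5 or 15 mg/kg intraperitoneally daily. Killed at day 20; heart, liver, spleen, lung and kidney collected for morphological examination.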

[14] = test system: Breast cancer cell line; assay: Antitumor activity against patient-derived breast cancer cells xenografted in NOD/SCID mouse assessed as reduction in Bcl-xL expression at 5 to 15 mg/kg, iv administered once daily for 20 days by Western blotting analysis; assay type: functional, organism-based; details: Homo sapiens, dose 5-15 mg/kg, time 20.0 day
[15] = Toxicity in NOD/SCID mouse xenografted with patient-derived breast cancer cells assessed as lethargy at 5 to 15 mg/kg, iv administered once daily for 20 days; assay type: organism-based; details: in vivo, 480 h, dose 5-15 mg/kg, time 20 day

Question: Which results are given for O=C(Cc1c(-c2ccccc2)nc2ccccn12)Nc1ccc2c(c1)S(=O)(=O)C=C2?
Answer: Activity [1]: inactive; inhibition [2]: inactive; IC50 [3]: 2.5 µM; inhibition [4]: Active; Activity [5]: 7.38%; Activity [6]: 2.09%; Activity [7]: 1.1%; viability at 3 µM [8]: 83.4%; Activity [9]: 27.8%; Activity [10]: Active; inhibition [11]: Dose-Dependent Effect; inhibition [12]: Dose-Dependent Effect; Activity [13]: Non-Toxic; Activity [14]: Active; Activity [15]: Non-Toxic
